This note sets out measurements from ChEMBL document CHEMBL1759959, “Synthesis and antitumor activity of 10-arylcamptothecin derivatives” (Bioorg Med Chem Lett, 2011).

Active and inactive are the calls of the source. No cut-off for these calls is given here.

One assay relates to HL-60. The assay can be described thus: Cytotoxicity against human HL60 cells after 3 days. In kind it is functional, cell-based. Conditions: Homo sapiens, HL-60, 72 h. The method in brief: (§1)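 HL60 (leukaemia), A549 (lung) and BEL-7402 (liver) human tumour cells exposed to compounds for 3 days; viability read by MTT assay and SRB assay; IC50 (half-maximal inhibitory concentration) reported.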
Consider `CC[C@@]1(O)C(=O)OCc2c1cc1n(c2=O)Cc2cc3cc(-c4ccccc4N(C)C)ccc3nc2-1`, for which the IC50 (commonly the concentration at which inhibition is half-maximal) is 0.16 µM.
`CC[C@@]1(O)C(=O)OCc2c1cc1n(c2=O)Cc2cc3cc(-c4ccc(C(=O)OC)cc4)ccc3nc2-1` returned an IC50 of 0.28 µM.
On the same count and under the same terms, the figure for `CC[C@@]1(O)C(=O)OCc2c1cc1n(c2=O)Cc2cc3cc(-c4ccc(N(C)C)cc4)ccc3nc2-1` is 2.88 µM; for `CC[C@@]1(O)C(=O)OCc2c1cc1n(c2=O)Cc2cc3cc(-c4ccc(Cl)cc4)ccc3nc2-1` it is 0.3 µM; for `CC[C@@]1(O)C(=O)OCc2c1cc1n(c2=O)Cc2cc3cc(-c4ccccc4Cl)ccc3nc2-1` it is 0.59 µM.
On the same count and under the same terms, the figure for `CC[C@@]1(O)C(=O)OCc2c1cc1n(c2=O)Cc2cc3c(CN(C)C)c(O)ccc3nc2-1` [TOPOTECAN] is 0.052 µM.
The same measure, in the same setting: the figure for `CC[C@@]1(O)C(=O)OCc2c1cc1n(c2=O)Cc2cc3cc(-c4cnc5ccccc5c4)ccc3nc2-1` is 1.44 µM; for `CC[C@@]1(O)C(=O)OCc2c1cc1n(c2=O)Cc2cc3cc(-c4cccc(Cl)c4)ccc3nc2-1` it is 0.1 µM; for `CC[C@@]1(O)C(=O)OCc2c1cc1n(c2=O)Cc2cc3cc(-c4cccc(N(C)C)c4)ccc3nc2-1` it is 0.013 µM.

The test system of another assay is A549. The assay can be described thus: Cytotoxicity against human A549 cells after 3 days. Type of assay: functional, cell-based. Conditions: Homo sapiens, A549, 72 h. The method in brief:
as §1
`CC[C@@]1(O)C(=O)OCc2c1cc1n(c2=O)Cc2cc3cc(-c4ccccc4N(C)C)ccc3nc2-1` returned an IC50 of 0.23 µM.
On the same count and under the same terms, the figure for `CC[C@@]1(O)C(=O)OCc2c1cc1n(c2=O)Cc2cc3cc(-c4ccc(C(=O)OC)cc4)ccc3nc2-1` is 0.51 µM.
The same measure, in the same setting: next, `CC[C@@]1(O)C(=O)OCc2c1cc1n(c2=O)Cc2cc3cc(-c4ccc(N(C)C)cc4)ccc3nc2-1`: 2.68 µM.
Same read-out and setting: next, `CC[C@@]1(O)C(=O)OCc2c1cc1n(c2=O)Cc2cc3cc(-c4ccc(Cl)cc4)ccc3nc2-1`: 0.32 µM; `CC[C@@]1(O)C(=O)OCc2c1cc1n(c2=O)Cc2cc3cc(-c4ccccc4Cl)ccc3nc2-1`: 1.12 µM; `CC[C@@]1(O)C(=O)OCc2c1cc1n(c2=O)Cc2cc3c(CN(C)C)c(O)ccc3nc2-1` [TOPOTECAN]: 0.071 µM.
`CC[C@@]1(O)C(=O)OCc2c1cc1n(c2=O)Cc2cc3cc(-c4cnc5ccccc5c4)ccc3nc2-1` showed an IC50 of 5.95 µM.
`CC[C@@]1(O)C(=O)OCc2c1cc1n(c2=O)Cc2cc3cc(-c4cccc(Cl)c4)ccc3nc2-1` came in with an IC50 of 0.067 µM.
The same measure, in the same setting: the figure for `CC[C@@]1(O)C(=O)OCc2c1cc1n(c2=O)Cc2cc3cc(-c4cccc(N(C)C)c4)ccc3nc2-1` is 0.04 µM.

For a further assay, the system named is Bel-7402. As to the kind of experiment: Cytotoxicity against human Bel7402 cells after 3 days. In kind it is functional, cell-based. Conditions: Homo sapiens, Bel-7402, 72 h. The method in brief:
as §1
In the case of `CC[C@@]1(O)C(=O)OCc2c1cc1n(c2=O)Cc2cc3cc(-c4ccccc4N(C)C)ccc3nc2-1`, the IC50 came out at 1.53 µM.
On the same count and under the same terms, the figure for `CC[C@@]1(O)C(=O)OCc2c1cc1n(c2=O)Cc2cc3cc(-c4ccc(C(=O)OC)cc4)ccc3nc2-1` is 0.65 µM; for `CC[C@@]1(O)C(=O)OCc2c1cc1n(c2=O)Cc2cc3cc(-c4ccc(N(C)C)cc4)ccc3nc2-1` it is 36.5 µM.
Still for that read-out and setting: next, `CC[C@@]1(O)C(=O)OCc2c1cc1n(c2=O)Cc2cc3cc(-c4ccc(Cl)cc4)ccc3nc2-1`: 3.12 µM; `CC[C@@]1(O)C(=O)OCc2c1cc1n(c2=O)Cc2cc3cc(-c4ccccc4Cl)ccc3nc2-1`: 2.46 µM; `CC[C@@]1(O)C(=O)OCc2c1cc1n(c2=O)Cc2cc3c(CN(C)C)c(O)ccc3nc2-1` [TOPOTECAN]: 0.47 µM.
On the same count and under the same terms, next, `CC[C@@]1(O)C(=O)OCc2c1cc1n(c2=O)Cc2cc3cc(-c4cnc5ccccc5c4)ccc3nc2-1`: 6.59 µM; `CC[C@@]1(O)C(=O)OCc2c1cc1n(c2=O)Cc2cc3cc(-c4cccc(Cl)c4)ccc3nc2-1`: 0.93 µM.
Compound `CC[C@@]1(O)C(=O)OCc2c1cc1n(c2=O)Cc2cc3cc(-c4cccc(N(C)C)c4)ccc3nc2-1` gave an IC50 of 0.18 µM.

A further assay concerns the target T1, DNA topoisomerase 1 (Homo sapiens) (UniProt P11387).
T1 sequence (whole entry): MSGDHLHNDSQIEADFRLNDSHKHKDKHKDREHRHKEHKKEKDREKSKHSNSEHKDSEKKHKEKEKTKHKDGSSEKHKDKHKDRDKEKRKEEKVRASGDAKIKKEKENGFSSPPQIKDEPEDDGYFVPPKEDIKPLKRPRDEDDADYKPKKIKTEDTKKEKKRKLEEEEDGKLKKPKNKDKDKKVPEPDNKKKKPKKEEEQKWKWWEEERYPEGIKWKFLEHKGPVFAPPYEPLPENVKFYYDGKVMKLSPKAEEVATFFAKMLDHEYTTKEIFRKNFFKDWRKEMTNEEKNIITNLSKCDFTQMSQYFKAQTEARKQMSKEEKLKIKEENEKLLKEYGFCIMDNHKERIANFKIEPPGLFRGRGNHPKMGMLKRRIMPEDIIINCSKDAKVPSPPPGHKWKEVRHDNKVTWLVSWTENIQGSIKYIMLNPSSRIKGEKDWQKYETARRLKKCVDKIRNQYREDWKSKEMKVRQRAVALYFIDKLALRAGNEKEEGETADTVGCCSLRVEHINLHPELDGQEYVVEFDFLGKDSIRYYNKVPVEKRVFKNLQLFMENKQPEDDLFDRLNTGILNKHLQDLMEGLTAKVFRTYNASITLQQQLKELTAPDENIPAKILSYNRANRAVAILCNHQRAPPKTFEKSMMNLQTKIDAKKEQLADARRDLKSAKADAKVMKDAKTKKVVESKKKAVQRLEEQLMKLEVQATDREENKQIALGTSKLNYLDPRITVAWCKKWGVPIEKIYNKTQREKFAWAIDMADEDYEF
As to the kind of experiment: Inhibition of topoisomerase 1-mediated relaxation of supercoiled pBR322 DNA at 6.25 to 100 uM after 30 mins by […].
Conditions: not given
The method in brief: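 Supercoiled pBR322 DNA incubated with topoisomerase I (1 unit) with or without drug, 37 °C, 30 min; stopped with 10% SDS; products resolved on 1% agarose gel, supercoiled versus relaxed bands scored; camptothecin as reference.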
`CC[C@@]1(O)C(=O)OCc2c1cc1n(c2=O)Cc2cc3cc(-c4ccncc4)ccc3nc2-1`: the inhibition result was “Active”.

The test system of another assay is A549. The assay can be described thus: Cell cycle arrest in human A549 cells assessed as accumulation at S phase at 25 nM after 24 hrs by flow cytometry (reference value: 27.52%).
Conditions: not given
(In general: Flow cytometry measures light scatter and fluorescence of single cells or particles in a stream.)
With `CC[C@@]1(O)C(=O)OCc2c1cc1n(c2=O)Cc2cc3c(CN(C)C)c(O)ccc3nc2-1` [TOPOTECAN], the Activity is 24.95%.

The next assay has as its system A549. The assay can be described thus: Cell cycle arrest in human A549 cells assessed as accumulation at G2/M phase at 25 nM after 24 hrs by flow cytometry (reference value: 10.34%).
Conditions: not given
As for `CC[C@@]1(O)C(=O)OCc2c1cc1n(c2=O)Cc2cc3c(CN(C)C)c(O)ccc3nc2-1` [TOPOTECAN], the Activity is reported as 35.02%.

The subject of a further assay is A549. The assay can be described thus: Cell cycle arrest in human A549 cells assessed as accumulation at G0/G1 phase at 25 nM after 24 hrs by flow cytometry (reference value: 62.14%).
Conditions: not given
For the compound `CC[C@@]1(O)C(=O)OCc2c1cc1n(c2=O)Cc2cc3c(CN(C)C)c(O)ccc3nc2-1` [TOPOTECAN], the Activity came out at 40.04%.
